Experimental data pooled from the literature.
pIC50: −log10 of the molar value.
Cell line: MDA-MB-231
Observed: cell growth or viability

| Compound | test | setting | measurement | value |
| --- | --- | --- | --- | --- |
| C=CC(C)(C)c1[nH]cnc1/C=C1/NC(=O)[C@H](C(C)C)NC1=O | SRB |  | pIC50 | < 4.82 |
| CC1CCC(C(C)C)C(OC2=C(Cl)C(=O)c3ccccc3C2=O)C1 (stereo not drawn) | MTT | 24 h | IC50 | 5 µg/mL |
| CC(C)CNC(=S)N/N=C/c1cccc2cc3ccccc3nc12 | MTT | 48 h | pIC50 | < 4.30 |
| Cc1cc(NS(=O)(=O)c2ccc(NC(=O)/C(C#N)=C/c3cccnc3)cc2)no1 | MTT | 48 h | pIC50 | 3.73 |
| COc1cc([C@@H]2c3cc4c(cc3[C@@H](O[C@@H]3O[C@@H]5CO[C@@H](C)O[C@H]5[C@H](O)[C@H]3O)[C@H]3COC(=O)[C@H]23)OCO4)cc(OC)c1O | MTT | 48 h | pIC50 | 4.67 |
| O=C(Nc1ccc(Cl)cc1)Nc1ccc(Oc2nc3ccccc3n3cnnc23)cc1 | MTT | 24 h | pIC50 | < 4.17 |
| CCCc1cc2cc(-n3nc(C)c4c3CC(C)(C)CC4=O)cc(N3CCC(O)CC3)c2c(=O)[nH]1 | MTS |  | pIC50 | 5.42 |
| CNC(=S)N/N=C/c1cccc2cc3ccccc3nc12 | MTT | 48 h | pIC50 | 4.72 |
| Cc1ccc(S(=O)(=O)n2cc(/C=N/NC(=O)c3ccco3)c3ccccc32)cc1 | MTT | 48 h | pIC50 | 4.53 |
| COc1ccc(-n2cc(CNC(=O)[C@@]3(C)[C@H](O)CC[C@@]4(C)[C@H]3CC[C@]3(C)[C@@H]4C(=O)C=C4[C@@H]5[C@@H](C)[C@H](C)CC[C@]5(C)CC[C@]43C)nn2)cc1 | MTT | 24 h | pIC50 | 4.12 |
| C=CCn1c(=O)c2cnc(Nc3ccc(N4CCN(C)CC4)cc3)nc2n1-c1ccc2c(n1)[C@@](O)(CC)CC2 | ATP luminescence | 72 h | pIC50 | 6.20 |
| Cc1cc(NS(=O)(=O)c2ccc(NC(=O)/C(C#N)=C/c3ccc(N4CCCC4)cc3)cc2)no1 | MTT | 48 h | pIC50 | 3.96 |
| COc1ccc(NC(=S)N/N=C/c2cccc3cc4ccccc4nc23)cc1 | MTT | 48 h | pIC50 | < 4.30 |
| Nc1ccn([C@@H]2O[C@H](CO)[C@@H](O)C2(F)F)c(=O)n1 | MTT | 24 h | IC50 | 7.1 µg/mL |
| COc1ccccc1/C=N/N=C1\C(=O)Nc2ccccc21 | MTT | 24 h | IC50 | 41.2 µg/mL |
| C[C@H]1[C@H](C)CC[C@]2(C)CC[C@]3(C)C(=CC(=O)[C@@H]4[C@@]5(C)CC[C@@H](O)[C@](C)(C(=O)NCc6cn(-c7ccccc7C(F)(F)F)nn6)[C@@H]5CC[C@]43C)[C@H]12 | MTT | 24 h | pIC50 | 4.16 |
| S=C(N/N=C/c1cccc2cc3ccccc3nc12)Nc1ccccc1 | MTT | 48 h | pIC50 | < 4.30 |
| Cc1ccc(S(=O)(=O)n2cc(/C=N/NC(=O)c3ccc(C(F)(F)F)cc3)c3ccccc32)cc1 | MTT | 48 h | pIC50 | 4.72 |

| Compound | test | setting | measurement | value |
| --- | --- | --- | --- | --- |
| Cc1cc(NS(=O)(=O)c2ccc(NC(=O)/C(C#N)=C/c3ccc(N4CCOCC4)cc3)cc2)no1 | MTT | 48 h | pIC50 | 4.08 |
| Cc1ccc(S(=O)(=O)n2cc(/C=N/NC(=O)Cc3ccc(F)cc3F)c3ccccc32)cc1 | MTT | 48 h | pIC50 | 4.58 |
| C[C@H]1[C@H](C)CC[C@]2(C(=O)O)CC[C@]3(C)C(=CC[C@@H]4[C@@]5(C)CC[C@H](O)C(C)(C)[C@@H]5CC[C@]43C)[C@H]12 | thymidine uptake | 24 h | pIC50 | 4.88 |
| Cc1ccc(S(=O)(=O)n2cc(/C=N/NC(=O)c3ccccc3)c3ccccc32)cc1 | MTT | 48 h | pIC50 | 4.62 |
| C[C@H]1[C@H](C)CC[C@]2(C)CC[C@]3(C)C(=CC(=O)[C@@H]4[C@@]5(C)CC[C@@H](O)[C@](C)(C(=O)NCc6cn(-c7ccccc7)nn6)[C@@H]5CC[C@]43C)[C@H]12 | MTT | 24 h | pIC50 | 3.99 |
| Cc1sc2c(c1C)C(c1ccc(Cl)cc1)=N[C@@H](CC(=O)NCCCCNC(=O)COc1cccc3c1C(=O)N(C1CCC(=O)NC1=O)C3=O)c1nnc(C)n1-2 (stereo partly drawn) | CCK-8 | 72 h | pIC50 | 5.94 |
| O=C(Nc1ccccc1)Nc1ccc(Oc2nc3ccccc3n3cnnc23)cc1 | MTT | 24 h | pIC50 | < 4.17 |
| O=C1Nc2ccccc2/C1=N/N=C/c1cccc([N+](=O)[O-])c1 | MTT | 24 h | IC50 | 38.3 µg/mL |
| Cc1ccc(S(=O)(=O)n2cc(/C=N/NC(=O)c3cccc(Cl)c3)c3ccccc32)cc1 | MTT | 48 h | pIC50 | 4.60 |
| CO[C@H]1[C@H](O[C@H]([C@H]2O[C@@H](n3ccc(=O)[nH]c3=O)[C@H](O)[C@@H]2O)[C@H](NCCCNC(=O)[C@@H](NC(=O)[C@@H](NC(=O)N[C@H](C(=O)O)C(C)C)[C@@H]2CCN=C(N)N2)[C@@H](OC(=O)CCCCCCCCCCCCN(O)C(=N)N)C(C)C)C(=O)O)O[C@H](CN)[C@H]1O | WST-1 |  | pIC50 | 6.01 |
| Cc1ccc(C(C)C)c(OC2=C(Cl)C(=O)c3ccccc3C2=O)c1 | MTT | 24 h | IC50 | 60 µg/mL |
| COc1cccc2c1C(=O)c1c(O)c3c(c(O)c1C2=O)C[C@@](O)(C(=O)CO)C[C@@H]3O[C@H]1C[C@H](N)[C@H](O)[C@H](C)O1 | MTT | 24 h | pIC50 | 5.22 |
| COc1ccc(C(=O)N/N=C/c2cn(S(=O)(=O)c3ccc(C)cc3)c3ccccc23)cc1 | MTT | 48 h | pIC50 | 4.46 |
| C[C@H]1[C@H](C)CC[C@]2(C)CC[C@]3(C)C(=CC(=O)[C@@H]4[C@@]5(C)CC[C@@H](O)[C@](C)(C(=O)NCc6cn(-c7ccc(F)cc7)nn6)[C@@H]5CC[C@]43C)[C@H]12 | MTT | 24 h | pIC50 | 4.15 |
| COc1cc([C@@H]2c3cc4c(cc3[C@@H](O[C@@H]3O[C@@H]5CO[C@@H](C)O[C@H]5[C@H](O)[C@H]3O)[C@H]3COC(=O)[C@H]23)OCO4)cc(OC)c1O | ATP luminescence | 48 h | pIC50 | 5.67 |
| Cc1ccc(S(=O)(=O)n2cc(/C=N/NC(=O)Cc3cc(F)cc(F)c3)c3ccccc32)cc1 | MTT | 48 h | pIC50 | 4.49 |
| CC(C)=CCc1ncc(/C=C2\NC(=O)[C@H](C(C)C)NC2=O)[nH]1 | SRB |  | pIC50 | < 4.82 |
| CC(=O)N1CCC(Nc2cc(C(=O)NC[C@H](O)CN3CCc4ccccc4C3)ncn2)CC1 | CCK-8 | 72 h | pIC50 | < 4.00 |
